Source: PubChem BioAssay (Johns Hopkins Ion Channel Center)
MrgX1 ag: agonists of human MrgX1 receptor; Q96LB2; MrgX1-HEK293 cells, Fluo-4 calcium fluorescence, agonist mode; hits give high values; B-score at 10 µM; 0.44% of 310,000 active;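 active = calcium response B-score plate-corrected fluorescence ratio at least 3 library SD, with starting fluorescence B-score inside 5 SD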
Target sequence (Q96LB2 whole entry, looked up): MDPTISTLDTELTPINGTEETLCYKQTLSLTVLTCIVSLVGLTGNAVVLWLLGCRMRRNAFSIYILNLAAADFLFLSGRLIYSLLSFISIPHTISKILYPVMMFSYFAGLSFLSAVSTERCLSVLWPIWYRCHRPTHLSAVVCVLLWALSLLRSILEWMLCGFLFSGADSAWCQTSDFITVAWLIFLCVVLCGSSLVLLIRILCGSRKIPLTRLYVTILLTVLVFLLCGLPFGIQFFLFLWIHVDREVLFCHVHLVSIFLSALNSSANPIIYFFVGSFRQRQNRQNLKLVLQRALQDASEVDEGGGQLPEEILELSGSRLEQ
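System – MrgX1-expressing HEK293 cells · Incubation – cells plated overnight, dye loaded 0.5 h 37 °C, 0.5 h room temperature · Technique – kinetic Fluo-4 NW fluorescence of intracellular calcium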
MrgX1 antag: antagonists of human MrgX1 receptor. Q96LB2. MRGX1-HEK293 calcium flux, Fluo-4, BAM8-22 antagonism; hits give low values. B-score at 10 µM. 1.3% of 310,000 active;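 active = calcium-response B-score plate-corrected more than 3 library SD below zero, starting fluorescence within 5 deviations, no agonist response on first addition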;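 note: peak minus trough fluorescence over baseline after final BAM8-22 challenge near maximal dose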
RGS4 pot: potentiators or activators of RGS4 | HEK293 M3R/inducible RGS4, carbachol calcium flux Fluo4; hits give low values | B-score at 10 µM | 0.92% of 310,000 active | AID 463111;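 active = B-score of the integrated calcium signal more than 4 SD below the library mean, with starting fluorescence not abnormally high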;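 note: negative B-score means reduced calcium response which marks RGS4 activation or potentiation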
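Also added: carbachol at ECmax as muscarinic agonist stimulus; Assay system: HEK293 cells with stable M3R and inducible RGS4; Timing: overnight RGS4 induction, 30 min dye load 37 °C, 20 min compound RT; Measured by: Fluo4-AM (2 µM) calcium-flux fluorescence, kinetic read.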
MrgX1 PAM: allosterically activates human MrgX1 receptor signaling | Q96LB2 | MrgX1-HEK293, Fluo-4 calcium flux, FDSS; hits give high values | B-score at 10 µM | 0.63% of 310,000 active | AID 588675;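 active = plate-corrected calcium response at least 3 library SD above typical, normal starting fluorescence, not activating the receptor alone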;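 note: compound read alongside a low EC10 to EC30 dose of BAM8-22 agonist; peak minus trough fluorescence over baseline measured at the second addition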
RGS4 inh: human RGS4 inhibition; AID 463165; 0.45% of 310,000 active; B-score at 10 µM; P49798; HEK293 M3R/RGS4 inducible, Fluo-4 calcium flux; hits give high values; triggered by carbachol at its EC20;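 active = B-score, a plate-corrected calcium signal, over three deviations above library mean, with baseline fluorescence within five deviations of library mean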;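 note: RGS4 expression induced by doxycycline in cells with stable M3 receptor; B-score is computed from the integrated fluorescence ratio over baseline after carbachol; higher B-score means a larger calcium signal and so more RGS4 inhibition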
Target sequence (P49798 whole entry, looked up): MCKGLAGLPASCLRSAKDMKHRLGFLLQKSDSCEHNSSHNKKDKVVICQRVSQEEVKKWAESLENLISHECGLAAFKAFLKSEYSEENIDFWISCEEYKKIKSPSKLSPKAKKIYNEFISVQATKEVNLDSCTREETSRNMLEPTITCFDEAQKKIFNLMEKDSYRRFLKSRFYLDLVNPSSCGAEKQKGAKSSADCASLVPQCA
Numbers without * were called inactive; i = inactive; x = no result given. This is a sample that favours compounds with a hit; in the whole collection about 3.5% have one here.

SMILES	MrgX1 ag	MrgX1 antag	RGS4 pot	MrgX1 PAM	RGS4 inh
COc1ccc(O[C@H]2C=C[C@@H](c3ccccc3)O[C@@H]2COC(=O)CC/C(C)=N/OC[C@@H](O)COCc2ccco2)cc1	i	i	-9.69*	i	i
CCCOc1cccc(-c2cc(-c3n[nH]c(=S)n3CC)c3ccccc3n2)c1	i	i	-8.52*	i	i
COC(CN1C(=O)C(=O)/C(=C(/O)c2ccccc2)C1c1ccccn1)OC (configuration not stated)	i	i	i	i	i
Cc1cc(=O)n2nc(N3CCCC(C(=O)N4CCc5ccccc54)C3)sc2n1 (configuration not stated)	i	i	-7.65*	i	i
CCC(C)C(NC(=O)OC(C)(C)C)C(=O)NC(Cc1ccccc1)C(=O)OC (configuration not stated)	i	i	i	7.32*	i
COc1ccc(-c2csc(/C(C#N)=C\c3ccc(OC)c([N+](=O)[O-])c3)n2)cc1	i	i	i	i	i
CCN1CCN(CCNC(=O)c2ccc(/C=C3/Sc4ccccc4N(Cc4cccc(Cl)c4)C3=O)cc2)CC1	i	i	-9.9*	i	i
O=[N+]([O-])c1ccccc1/C=N\N1CCN(c2ccccc2)CC1	i	i	i	6.92*	i
CCOc1ccc(NCc2cccn2-c2nnc(N3CCC(C(=O)NCCCN4CCCCC4)CC3)s2)cc1	i	i	-9.01*	i	i
Cc1ccc(S(=O)(=O)Nc2ccc(-c3ccc4nncn4n3)cc2)cc1	i	i	i	i	i
CCCCNc1nc(Nc2ccc(C)c(Cl)c2)c2cnn(C)c2n1	i	i	i	i	i
Cc1cccc(-n2c(C)cc(/C=C3\NC(=O)NC3=O)c2C)c1	i	i	i	i	i
CC1(c2ccc(OC(F)F)cc2)NC(=O)N(CC(=O)Nc2ccccc2)C1=O (configuration not stated)	28.7*	i	i	i	i
CC(=O)Oc1ccccc1C(=O)N(C1CCCCC1)C1CCCCC1	i	i	i	i	i
CCOCCCNC(=O)/C(C#N)=C/c1cc(OC)c(O)c([N+](=O)[O-])c1	i	i	i	i	i
COc1ccc(/C=C/C(=O)NC(=S)NNC(=O)c2c(-c3ccccc3)noc2C)cc1	28.9*	i	i	i	i
COc1ccccc1NC(=O)/C(C#N)=C/c1ccncc1	i	i	i	i	i
C=CC[N+]1(CC#CCOC(c2ccccc2)c2ccccc2)CCOCC1	i	i	i	i	i
O=c1c(Cl)c2oc3ccccc3nc-2c2ccccc12	i	-5.7*	i	i	i
COCCC(=O)N1CCC(Oc2ccc(C(=O)N3CCCCC3CCO)cc2)CC1 (configuration not stated)	i	i	i	i	i
CCC(OC(=O)CN1C(=O)C(=O)c2ccccc21)C(=O)Nc1ccccc1OC (configuration not stated)	x	x	i	x	i
CCN=C1SC(C(=O)Nc2cccc(Cl)c2)CC(=O)N1CC (configuration not stated)	i	i	i	i	i
CCOc1ccc(CCN2C(=O)c3ccc(C(=O)O)cc3C2=O)cc1OCC	i	i	i	i	i
O=C(c1ccc2[nH]ccc2c1)N1CCCC(Nc2ccccc2)C1 (configuration not stated)	i	i	i	i	i
COc1ccc(/C(C)=N/NC(=O)Cc2ccc(Cl)cc2)cc1	i	i	i	i	i
SMILES	MrgX1 ag	MrgX1 antag	RGS4 pot	MrgX1 PAM	RGS4 inh
O=C(COC(=O)/C=C/c1ccccc1[N+](=O)[O-])NCC(F)(F)F	i	-4.86*	i	i	i
CCCCOc1ccc(C(=O)N(CC)CC(=O)NCc2cccs2)cc1	i	i	i	i	i
CC1(C)CC[C@]2(C(=O)O)[C@H](O)C[C@]3(C)C(=CCC4[C@@]5(C)C[C@H](O)[C@H](O)[C@@](C)(CO)C5CC[C@]43C)[C@@H]2C1 (some centres not stated)	i	i	i	i	i
O=C(Nc1ccnn1C1CCN(Cc2cccc(OCCO)c2)CC1)C1CCOC1 (configuration not stated)	i	i	i	i	i
CCOC(=O)c1cc2c(=O)n3cccc(C)c3nc2n(Cc2ccco2)c1=NC(=O)c1ccccc1	i	i	-7.2*	i	i
CN(C)c1ccc(/C=C/c2cc[n+](C)cc2)cc1	36.6*	i	i	i	i
CN1CCC(=C(c2ccccc2)c2ccc(Br)cc2)CC1	i	i	-7.68*	i	i
CC(C)(C)c1ccc(-c2nc(C=O)c3ccccn23)cc1	i	i	i	i	i
Cc1ccccc1-n1nc(C(=O)c2cccs2)cc(-c2nc3ccccc3[nH]2)c1=N	i	i	i	i	i
N=C1/C(=C/c2ccc(-c3cccc(C(=O)O)c3)o2)C(=O)N=C2SC=C(c3ccccc3)N12	i	-7.6*	-8.37*	i	i
C#CCOCCOCCOCCNc1nc(N2CCN(C(=O)CCCCCCCCCCNC(=O)[C@H]([C@@H](C)CC)n3cc(CCCCCN)nn3)CC2)nc(N2CCN(C(=O)CCCCCCCCCCNC(=O)[C@H](CCCCN)n3cc(CCCC(=O)O)nn3)CC2)n1	i	i	x	i	x
CN(CCCN1CCCCC1)C(=O)c1cc(COc2ccc(F)cc2F)on1	i	-7.3*	i	i	i
CCc1cc(=O)n2c([nH]c3ccccc32)c1C#N	i	i	i	i	i
O=C(Cn1cnc([N+](=O)[O-])c1)c1ccc(F)cc1	i	i	i	10.9*	i
COC(=O)[C@@]1(Cc2ccc(OC)cc2)[C@H]2c3cc(C(=O)N4CCCC4)n(Cc4c(CO)[nH]cc(C)c4=O)c3C[C@H]2CN1C(=O)c1ccccc1	i	-5.6*	i	i	i
COC(=O)C(C)Sc1nc2c(c(=O)n(C)c(=O)n2C)n1CCC(C)C (configuration not stated)	i	i	i	i	i
O=C(NCc1cccc(Cl)c1)c1cccc(OC2CCN(C(=O)C3CC3)CC2)c1	i	-5.65*	i	i	i
O=c1c2ccccc2sn1-c1ccc(S(=O)(=O)N2CCCC2)cc1	i	i	i	i	i
Fc1ccc2c(c1)Sc1ccc(Cl)cc1CC2N1CCN(CCC2OCCO2)CC1 (configuration not stated)	i	i	-7.32*	i	i
C=CCn1c(SCC(=O)N(C)C)nc2sc3c(c2c1=O)CCC3	i	i	i	i	i
COc1cccc(C(=O)Nc2cc(C(=O)NCc3ccc(C)cc3)ccc2N2CCC3(CC2)CC(c2cccc(Br)c2)=NO3)c1	i	i	x	i	x
COCC1CCN(C(=O)C2CCC(=O)N(C3CCCCCC3)C2)CC1 (configuration not stated)	i	i	i	i	i
CN1CCC(OC(=O)c2ccccc2Cl)CC1	i	i	-7.19*	i	i
CCCC(=O)N1CCN(c2ccc(NC(=O)c3cccs3)cc2Cl)CC1	i	i	i	i	i
Cc1c(OC(C)C(=O)NCCCN2CCOCC2)ccc2c3c(c(=O)oc12)CCC3 (configuration not stated)	i	i	i	i	i
